# Measured values taken from ChEMBL document CHEMBL2163245 (J Med Chem, 2012).
# Biological target: T1, Potassium voltage-gated channel subfamily KQT member 2 (Homo sapiens, UniProt O43526)
# Assay: Antagonist activity at KCNQ2 expressed in CHO cells incubated for 3 mins by automated patch clamp assay
# Assay type: functional, cell-based
# T1 sequence (O43526 whole entry): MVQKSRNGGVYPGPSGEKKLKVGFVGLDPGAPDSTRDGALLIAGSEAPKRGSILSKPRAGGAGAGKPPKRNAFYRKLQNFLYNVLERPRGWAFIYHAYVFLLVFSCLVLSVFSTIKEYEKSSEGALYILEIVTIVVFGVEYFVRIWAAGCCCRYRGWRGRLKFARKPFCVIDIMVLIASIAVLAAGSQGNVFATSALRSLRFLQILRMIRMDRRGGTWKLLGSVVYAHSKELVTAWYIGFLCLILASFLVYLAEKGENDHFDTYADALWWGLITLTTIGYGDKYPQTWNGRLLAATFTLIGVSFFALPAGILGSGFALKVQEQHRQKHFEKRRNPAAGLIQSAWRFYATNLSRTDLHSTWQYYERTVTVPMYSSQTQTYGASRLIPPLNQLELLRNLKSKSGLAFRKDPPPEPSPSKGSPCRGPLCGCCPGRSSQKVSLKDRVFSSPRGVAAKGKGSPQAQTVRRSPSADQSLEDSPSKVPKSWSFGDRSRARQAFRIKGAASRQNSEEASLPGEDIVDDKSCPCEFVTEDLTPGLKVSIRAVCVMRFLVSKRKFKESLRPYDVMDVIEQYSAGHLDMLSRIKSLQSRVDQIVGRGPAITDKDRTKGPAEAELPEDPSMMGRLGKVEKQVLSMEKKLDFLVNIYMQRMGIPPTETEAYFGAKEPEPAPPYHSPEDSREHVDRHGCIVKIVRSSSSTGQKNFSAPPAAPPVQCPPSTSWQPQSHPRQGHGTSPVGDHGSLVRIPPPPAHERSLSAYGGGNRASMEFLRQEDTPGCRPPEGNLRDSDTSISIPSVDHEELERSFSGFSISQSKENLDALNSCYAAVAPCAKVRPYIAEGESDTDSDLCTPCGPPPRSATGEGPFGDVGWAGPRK
row,Compound,IC50
1,CCC(C(=O)Nc1ccccc1N1CCCC1)c1cccc(OC)c1 (racemic),120 nM
2,O=C(Nc1ccccc1N1CCCC1)C(c1ccccc1)C1CC1 (racemic),3500 nM
3,O=C(Nc1ccccc1N1CCCC1)C1CCc2ccccc21 (racemic),330 nM
4,CCC(C(=O)Nc1ccccc1N1CCCC1)c1ccc(OC)c(OC)c1 (racemic),20200 nM
5,CCC(C(=O)Nc1ccccc1N1CCCC1)c1cccc(F)c1 (racemic),360 nM
6,CCC(C(=O)Nc1ccccc1N1CCCC1)c1cccc(C(F)(F)F)c1 (racemic),390 nM
7,CCC(C(=O)Nc1ccccc1N1CCCC1)c1ccc(Cl)c(Cl)c1 (racemic),470 nM
8,CCC(C(=O)Nc1ccccc1N1CCCC1)c1ccc(F)cc1 (racemic),130 nM
9,CCC(C(=O)N(C)c1ccccc1N1CCCC1)c1ccccc1 (racemic),> 30000 nM
10,O=C(Nc1ccccc1N1CCCC1)C1(c2ccccc2)CC1,> 30000 nM
11,CCC(C(=O)Nc1ccccc1N1CCCC1)c1ccc(F)c(F)c1 (racemic),170 nM
12,CC(C)(C(=O)Nc1ccccc1N1CCCC1)c1ccccc1,> 30000 nM
13,CCC(C(=O)Nc1ccccc1N1CCCC1)c1ccc(OC)cc1 (racemic),380 nM
14,O=C(Nc1ccccc1N1CCCC1)C1CCOc2ccccc21 (racemic),> 30000 nM

# Results, then the compound that gave them:
row,IC50,Compound
1,240 nM,CCC(C(=O)Nc1ccccc1N1CCCC1)c1cccc(Cl)c1 (racemic)
2,15000 nM,CCC(C(=O)Nc1ccccc1Cl)c1ccccc1 (racemic)
3,> 30000 nM,CCC(C(=O)Nc1ccccc1N1C(=O)CCC1=O)c1ccccc1 (racemic)
4,320 nM,CCCC(C(=O)Nc1ccccc1N1CCCC1)c1ccccc1 (racemic)
5,3310 nM,CCC(C(=O)Nc1ccccc1N1CCCC1)c1ccccc1Cl (racemic)
6,163 nM,CCC(C(=O)Nc1ccccc1N1CCCC1)c1ccccc1 (racemic)
7,2220 nM,CC(C)CC(C(=O)Nc1ccccc1N1CCCC1)c1ccccc1 (racemic)
8,> 30000 nM,CCC(C(=O)Nc1ccccc1N1CCCCCC1)c1ccccc1 (racemic)
9,> 30000 nM,CCC(C(=O)Nc1ccccc1-n1ccnc1)c1ccccc1 (racemic)
10,210 nM,CCC(C(=O)Nc1ccc(N2CCCC2)cc1)c1ccccc1 (configuration not stated)
11,> 30000 nM,CCC(C(=O)Nc1cccc(N2CCCC2)c1)c1ccccc1 (racemic)
12,330 nM,CCC(C(=O)Nc1ccccc1N1CCCC1)c1cccc(C)c1 (racemic)
13,12700 nM,CCC(C(=O)Nc1ccccc1N1CCOCC1)c1ccccc1 (racemic)
14,440 nM,CCC(C(=O)Nc1ccccc1N1CCCC1)c1ccccc1F (racemic)
15,5270 nM,CCC(C(=O)Nc1ccccc1-n1cccc1)c1ccccc1 (racemic)
16,280 nM,CCC(C(=O)Nc1ccccc1N1CCCC1)c1ccc(Cl)cc1 (racemic)
17,260 nM,CC(C(=O)Nc1ccccc1N1CCCC1)c1ccccc1 (racemic)
18,> 30000 nM,CCC(C(=O)Nc1ccccc1N(C)CC)c1ccccc1 (racemic)

# Test system: not listed separately
# Assay: Selectivity ratio of IC50 for KCNQ1 to KCNQ2
row,Compound,Ratio IC50
1,CCC(C(=O)Nc1ccccc1N1CCCC1)c1cccc(OC)c1 (racemic),> 40
2,CCC(C(=O)Nc1ccccc1N1CCCC1)c1cccc(F)c1 (racemic),> 40
3,CCC(C(=O)Nc1ccccc1N1CCCC1)c1cccc(C(F)(F)F)c1 (racemic),> 40
4,CCC(C(=O)Nc1ccccc1N1CCCC1)c1ccc(F)cc1 (racemic),> 40

# Next, values leading:
row,Ratio IC50,Compound
1,> 40,CCC(C(=O)Nc1ccccc1N1CCCC1)c1cccc(Cl)c1 (racemic)
2,> 40,CC[C@H](C(=O)Nc1ccccc1N1CCCCC1)c1ccccc1
3,> 40,C[C@H](C(=O)Nc1ccccc1N1CCCC1)c1ccccc1
4,> 40,CCC(C(=O)Nc1ccccc1N1CCCC1)c1cccc(C)c1 (racemic)
5,> 40,CCC(C(=O)Nc1ccccc1N1CCCC1)c1ccccc1F (racemic)
6,> 40,CCC(C(=O)Nc1ccccc1N1CCCC1)c1ccc(Cl)cc1 (racemic)

# Biological target: T1, Potassium voltage-gated channel subfamily KQT member 2
# Assay: Agonist activity at KCNQ2 expressed in CHO cells incubated for 3 mins by automated patch clamp assay
# Assay type: functional, cell-based
# In short: (§1)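 Ionworks Quattro population patch clamp on CHO cells stably expressing KCNQ2, 7,000 cells/well in extracellular solution (mM: 137 NaCl, 4 KCl, 1 MgCl2, 1.8 CaCl2, 10 HEPES, 10 glucose, pH 7.4), amphotericin B (50 μg/ml) perforation. Held -90 mV, 2,000 ms step to -10 mV; steady-state current at pulse end before and 3 min after compound; % change versus pre-compound current. Cells >100 pA and seal >30 MΩ only.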
row,Compound,EC50
1,O=C(Cc1cccc(Cl)c1)Nc1ccc(N2CCCC2)cc1,8660 nM
2,CN(C(=O)Cc1ccccc1)c1ccccc1N1CCCC1,> 30000 nM
3,O=C(Cc1ccccc1Cl)Nc1ccccc1N1CCCC1,950 nM
4,O=C(Cc1cccc(Cl)c1)Nc1ccccc1-n1cccc1,12300 nM
5,O=C(Cc1ccc(Cl)c(Cl)c1)Nc1ccccc1N1CCCC1,1070 nM
6,O=C(Cc1cccc(F)c1)Nc1ccccc1N1CCCC1,490 nM
7,COc1cccc(CC(=O)Nc2ccccc2N2CCCC2)c1,2350 nM
8,O=C(Cc1ccc(F)cc1)Nc1ccccc1N1CCCC1,700 nM
9,Cc1cccc(CC(=O)Nc2ccccc2N2CCCC2)c1,1320 nM
10,O=C(Cc1ccccc1)Nc1ccccc1N1CCCC1,743 nM
11,O=C(Cc1cccc(Cl)c1)Nc1ccccc1N1CCOCC1,> 30000 nM
12,O=C(Cc1cccc(C(F)(F)F)c1)Nc1ccccc1N1CCCC1,350 nM
13,O=C(Cc1cccc(Cl)c1)Nc1ccccc1N1CCCC1,170 nM
14,CN(Cc1ccccc1)c1ccccc1NC(=O)Cc1cccc(Cl)c1,> 30000 nM
15,O=C(Cc1ccc(Cl)cc1)Nc1ccccc1N1CCCC1,800 nM
16,O=C(Cc1cccc(Cl)c1)Nc1ccccc1N1CCCCC1,7090 nM
17,CCN(C)c1ccccc1NC(=O)Cc1cccc(Cl)c1,> 30000 nM
18,COc1ccc(CC(=O)Nc2ccccc2N2CCCC2)cc1,1750 nM
19,O=C(Cc1ccc(F)c(F)c1)Nc1ccccc1N1CCCC1,1730 nM
20,CN(C)c1ccccc1NC(=O)Cc1cccc(Cl)c1,27400 nM
21,O=C(Cc1cccc(Cl)c1)Nc1cccc(N2CCCC2)c1,1020 nM
22,O=C(Cc1cccc(Cl)c1)Nc1ccccc1N1CCCCCC1,> 30000 nM

# The next lines start with the values.
row,EC50,Compound
1,990 nM,O=C(Nc1ccccc1N1CCCC1)C(F)c1ccccc1 (configuration not stated)
2,> 30000 nM,CCC(C(=O)Nc1ccccc1-n1c(C)ccc1C)c1ccccc1 (racemic)

# Biological target: T1, Potassium voltage-gated channel subfamily KQT member 2
# Assay: Agonist activity at KCNQ2 expressed in CHO cells at 30 uM incubated for 3 mins by automated patch clamp assay
# Assay type: functional, cell-based
# In short: as §1
row,inhibition,Compound
1,26.6%,O=C(Cc1ccccc1F)Nc1ccccc1N1CCCC1
